Screening data deposited in PubChem BioAssay by several laboratories.
ATG4B inhibitor = blocks human ATG4B protease cleavage of LC3 substrate | inhibition, % at 8.33 µM | ATG4B cleavage of LC3-PLA2, NBD-HPC fluorescence, 1 h | actives 0.51% (n = 340,000); in the data active means inhibition above about 40%
UHRF1 binding = human UHRF1 methylated DNA binding inhibitors; Q96T88; UHRF1 binding to methylated oligo, TR-FRET; AID 687016; actives 0.75% (n = 370,000); inhibition, % at 4.4 µM;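 further: UHRF1 SRA domain binding a hemimethylated CpG hairpin DNA probe; 0% = median of test compound wells and 100% = reference inhibitor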
rCAG RNA binder = molecules binding r(CAG) RNA repeats; r(CAG) RNA repeat, TO-PRO-1 dye displacement fluorescence; actives 1.3% (n = 370,000); inhibition, % at 3 µM;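 active means inhibition above the plate cutoff, the mean of all test compounds on that plate plus 3 SD, cut at about 35% in these data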;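 further: 0% = DMSO alone and 100% = 100 µM mitoxantrone as full dye displacement; higher means more dye released from RNA so lower well fluorescence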
LEDGF integ inh = blocks HIV-1 LEDGF/p75-dependent DNA integration; actives 0.64% (n = 370,000); inhibition, % at 3.7 µM; TR-FRET IN-LEDGF/p75 DNA integration, Eu/Cy5;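 active means inhibition above the screen-wide mean plus 3 SD, cut at about 13% in these data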;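 further: signal is the Cy5 over europium emission ratio at 671 and 618 nm; 0% = plate median of compound wells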
MBD2 inh = MBD2-methylated oligo binding inhibition. TR-FRET, MBD2 binding to methylated oligonucleotide. inhibition, % at 4.4 µM. actives 0.31% (n = 370,000). AID 686964; in the data active means inhibition above about 13%
CSN inh = blocks human CSN-mediated cullin deneddylation; Purified CSN, SCF-Nedd8-OG deneddylation, fluorescence polarization; inhibition, % at 12.5 µM; actives 0.38% (n = 360,000); AID 651999;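 active means pattern-corrected inhibition above about 35%, with an unprinted fluorescence ratio check between 0.5 and 1.5, limit read from the data, passing the limit was not always enough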;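 further: 0% = enzyme with substrate and 100% = substrate without enzyme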
Target sequence (Q92905 whole entry, looked up, one chain of several): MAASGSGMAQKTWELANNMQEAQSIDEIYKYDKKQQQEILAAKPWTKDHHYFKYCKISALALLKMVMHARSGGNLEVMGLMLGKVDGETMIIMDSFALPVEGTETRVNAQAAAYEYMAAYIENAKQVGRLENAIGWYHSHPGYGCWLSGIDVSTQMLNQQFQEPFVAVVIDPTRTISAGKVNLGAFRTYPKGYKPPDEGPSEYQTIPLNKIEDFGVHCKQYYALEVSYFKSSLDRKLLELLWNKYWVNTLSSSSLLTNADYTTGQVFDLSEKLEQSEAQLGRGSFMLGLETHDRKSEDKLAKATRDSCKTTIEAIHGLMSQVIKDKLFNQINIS
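Assay system: HEK293T-derived human Csn5 enzyme; quantity: 0.24 nM enzyme; medium: Tris/NaCl/DTT buffer, pH 7.5; also added: substrate SCFSkp2-Nedd8OG, 10 nM; doses: 12.5 µM compound; schedule: 90 min reaction at room temperature; signal: FP; read-out: % inhibition of substrate cleavage by Csn5; benchmarks: substrate-only high control, full reaction low control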
UHRF1 ctr MBD2 = inhibits human UHRF1 binding to methylated oligonucleotide, MBD2 counter-screen | inhibition, % at 4.4 µM | TR-FRET | actives 25% (n = 1,000) | shares compounds with MBD2 inh;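 further: UHRF1 SRA domain binding a labeled hemimethylated CpG hairpin DNA; 0% = vehicle only and 100% = reference inhibitor with vehicle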
MBD2 confirm = confirmation of human MBD2-DBD methylated oligonucleotide binding inhibitors | shares compounds with MBD2 inh | TR-FRET MBD2-DBD binding to methylated oligonucleotide | inhibition, % at 4.4 µM | actives 26% (n = 1,000) | AID 720531; in the data active means inhibition above about 14%
IN multimer act = HIV-1 integrase multimerization activation, counter-screen; activation, % at 7.7 µM; actives 17% (n = 2,000); TR-FRET HIV-1 integrase multimerization, biochemical; shares compounds with LEDGF integ inh; in the data active means activation above about 8.9%
TR-FRET interf = optically interferes with TR-FRET readout in LEDGF counter-screen; shares compounds with LEDGF integ inh; TR-FRET optical interference counterscreen, HIV-1 IN multimerization; inhibition, % at 7.7 µM; 2,000 tested, under 10 active;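 active means inhibition above the mean over all tested compounds plus 3 SD, which no compound reached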;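 further: 0% = integrase with antibodies and DMSO and 100% = antibodies without integrase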
IN-LEDGF confirm = LEDGF/p75-dependent HIV-1 integration inhibition, confirmation | shares compounds with LEDGF integ inh | TR-FRET LEDGF/p75-dependent HIV-1 integration, biochemical | actives 36% (n = 2,000) | inhibition, % at 3.7 µM; in the data active means inhibition above about 14%
Active calls of the source: *; / = not tested or not shown. In the library only some 3.1% were active in any assay of this set; here they are far more common. Unless noted, no stated cut-off is given here; in the data, active means inhibition above about 21%; inactive means the rest.

SMILES	ATG4B inhibitor	UHRF1 binding	rCAG RNA binder	LEDGF integ inh	MBD2 inh	CSN inh	UHRF1 ctr MBD2	MBD2 confirm	IN multimer act	TR-FRET interf	IN-LEDGF confirm
CN(Cc1ccccc1)S(=O)(=O)c1cccc(C(=O)OCc2ccc(Oc3ccccc3)cc2)c1	/	-3	2	-3	-3	/	/	/	/	/	/
COc1ccc(NC(=O)CN(C)C(=O)c2cccc(-n3cccc3)c2)cc1	0	58*	11	5	33*	30	43*	38*	/	/	/
COc1ccc(S(=O)(=O)NCC(=O)N(CC(=O)NCC2CCCO2)Cc2ccc(F)cc2)cc1 (stereo unspecified)	-2	-5	-8	2	14*	0	1	3	/	/	/
COc1cc(/C=C2\CCc3c2nc2ccccc2c3C(=O)O)cc(OC)c1OC	1	48*	23	26*	26*	52	34*	14*	7	-37	34*
Cc1cc(NS(=O)(=O)c2ccc(NC(=S)NC(=O)c3cccnc3)cc2)no1	5	65*	15	26*	27*	-2	4	2	2	-8	-1
Cc1ccc(SCCN2CCC(C(C)(C)C)CCC2=O)cc1 (stereo unspecified)	12	30*	-9	12	14*	0	5	4	/	/	/
CC(Cl)C(=O)N1CCC(C(=O)NCC2COc3ccccc3O2)CC1 (stereo unspecified)	/	0	3	-2	2	/	/	/	/	/	/
O=C1CCCC(O)=C1N=Nc1ccc(C(=O)O)cc1	-4	54*	9	22*	15*	56	56*	19*	37*	-188	32*
C=C(C)C(=O)Nc1cccc(C2=NOC3(C2)C[C@@H](C(N)=O)N(C(=O)/C=C/C=C/C)C3)c1 (stereo partly specified)	-12	79*	5	18*	47*	22	88*	60*	41*	-205	19*
C[C@H]1/C=C/CC(=O)N[C@@H](c2ccc3ccccc3c2)[C@@H](C)/C=C/CC(=O)N[C@H]1c1ccc2ccccc2c1	/	3	18	-4	0	/	/	/	/	/	/
COc1cccc2c1C(=O)c1c(O)c3c(c(O)c1C2=O)CC(O)(C(C)=O)CC3OC1CC(N(C)C)C(O)C(C)O1 (stereo unspecified)	-30	96*	0	14*	111*	-73	101*	111*	3	-16	32*
CCN(CCN(C)C)C(=O)C1CCN(S(=O)(=O)c2c(C)noc2/C=C/c2ccccc2F)CC1	-8	0	-3	-6	2	-1	/	/	/	/	/
CN1[C@@H](Cc2ccccc2)COc2cccc(F)c2S1(=O)=O	/	-3	3	-1	-8	/	/	/	/	/	/
O=C(O)COc1ccc2c(c1)O/C(=C\c1ccco1)C2=O	8	63*	15	41*	15*	32	42*	9	27*	-95	46*
Cc1cc(N2CCN(CC(C)(C)O)C[C@@H]2C)ccc1N1CCN(CC(C)(C)O)[C@H](C)C1	/	2	0	9	-4	/	/	/	/	/	/
Cc1cccc(NC(=O)[C@@H]2CC(=O)O[C@@H]2c2ccccc2)c1C	/	2	-1	-3	5	/	/	/	/	/	/
Oc1c(CN2CCOCC2)cc(CN2CCOCC2)c(O)c1O	1	70*	11	84*	35*	17	6	7	5	-16	26*
COc1cc(/C=C(\C#N)C(=O)N2CCOCC2)ccc1OCc1ccccc1	-3	3	-2	-5	5	5	/	/	/	/	/
O=C(COC(=O)c1cncc(Br)c1)NCc1ccco1	-2	44*	17	16*	14*	32	26*	14*	7	-36	29*
CCCCCn1nnnc1C1(C)CN(S(C)(=O)=O)CC(=O)N1Cc1ccco1 (stereo unspecified)	/	-1	2	5	0	/	/	/	/	/	/
O=C(Nc1ccc(OC(F)(F)F)cc1)Nc1c(-c2ccc(C(F)(F)F)cc2)nc2ncccn12	/	-1	5	4	-3	/	/	/	/	/	/
O=C(O)C1CCCCC1C(=O)Nc1cccc(Br)c1 (stereo unspecified)	0	67*	8	5	40*	27	63*	41*	/	/	/
Cc1cccc(C)c1NC(=O)C1c2cccc[n+]2CC(=O)N1Cc1cccs1 (stereo unspecified)	-4	-1	6	-1	46*	-2	1	3	/	/	/
CCC1(C)Cc2ccccc2-c2nc(NCCCO)[nH]c(=O)c21 (stereo unspecified)	-9	-1	-2	-4	1	2	/	/	/	/	/
O=Cc1cccc(OC(=O)/C=C/c2ccco2)c1	18	48*	10	16*	17*	28	48*	25*	11*	-40	36*
SMILES	ATG4B inhibitor	UHRF1 binding	rCAG RNA binder	LEDGF integ inh	MBD2 inh	CSN inh	UHRF1 ctr MBD2	MBD2 confirm	IN multimer act	TR-FRET interf	IN-LEDGF confirm
O=C(/C=C/c1ccco1)NC(=S)Nc1cccc(C(=O)O)c1	21	70*	24	44*	17*	14	56*	18*	9	-43	16*
O=C(CCCCCN1C(=O)C2C3C=CC(C3)C2C1=O)Nc1cc(F)cc(F)c1 (stereo unspecified)	/	1	0	1	0	/	/	/	/	/	/
COc1cccc(CNC(=O)[C@H]2CCCN2C(=O)[C@H]2CCCN2C(=O)OC(C)(C)C)c1	/	4	1	2	-1	/	/	/	/	/	/
COc1ccc(OC)c(NC(=O)C2CC(=O)N(c3ccccc3)C2)c1 (stereo unspecified)	1	12	0	4	15*	-1	11	2	/	/	/
O=c1ccc2cc(O)c(O)cc2o1	-7	94*	9	94*	71*	-1	5	4	7	-36	6
COc1ccc(N=C2NC(=O)/C(=C\c3ccco3)S2)cc1	-4	8	17	5	-2	23	/	/	/	/	/
